Measured values pooled from the literature.
Target: Tyrosine-protein kinase Yes (YES1, Homo sapiens, UniProt P07947)

CC(C)(O)c1cncc(-c2nc3ccc(F)cc3n2C2CC2)c1
remaining binding (cell-free assay; competition with immobilised ligand; 1 µM): 100%

c1ccc(CNc2nc(N3CCOc4ccccc43)nc3c2CCCC3)cc1
inhibition (target engagement in cells; inhibitor; chemoproteomics; 20 mM): -4.3%

Nc1nc(Nc2ccccc2)sc1C(=O)c1c(F)cccc1F
remaining activity (enzyme activity; inhibitor; 10 µM): 26%

CN1CC(Oc2cnc(C#N)cc2-c2ccn3nc(NC(=O)C4CC4)cc3c2)C1
inhibition (enzyme activity; inhibitor; 1 µM): 86%

COc1cc(Nc2cnc(C#N)c(O[C@H](C)CN(C)C)n2)ncc1-c1cnn(C)c1
remaining activity (enzyme activity; inhibitor; radiometric; 10 µM): 39%

COc1cc2ncnc(Nc3ccc(Oc4ccccc4)c(C)c3C)c2cc1OC
inhibition (enzyme activity; inhibitor; 1 µM): 88%

CC(C)(C)C(=O)c1sc(NC2CCCCC2)nc1N
remaining activity (enzyme activity; inhibitor; 10 µM): 109%

O=C1Nc2ccc(Cl)cc2C1=Cc1cc(Cl)c(O)c(Cl)c1
remaining signal (cell-free assay; 0.5 µM): 78.3%

CN(c1ncccc1CNc1nc(Nc2ccc3c(c2)CC(=O)N3)ncc1C(F)(F)F)S(C)(=O)=O
inhibition (enzyme activity; inhibitor; 1 µM): 51.6%

FC(F)(F)Oc1cccc(-c2cnc3ccc(-c4ccncc4)nn23)c1
activity vs control (enzyme activity; inhibitor; radiometric; 5 µM): 77%

Cn1c(=O)n(-c2ccc(C(C)(C)C#N)cc2)c2c3cc(-c4cnc5ccccc5c4)ccc3ncc21
remaining activity (enzyme activity; inhibitor; 10 µM): 69%

O=c1cc(-c2cccc3c2Sc2ccccc2S3)oc(N2CCOCC2)c1
remaining activity (enzyme activity; inhibitor; 0.5 µM): 89.4%

CS(=O)(=O)NCC[C@H](NC(=O)c1cncc2c1cnn2-c1ccc(F)cc1)c1ccnc(S(C)(=O)=O)c1
remaining binding (cell-free assay; competition with immobilised ligand; 1 µM): 100%

CCN(CC)CCNC(=O)c1c(C)[nH]c(/C=C2\C(=O)Nc3ccc(F)cc32)c1C
inhibition (enzyme activity; inhibitor; 0.3 µM): 69%

CC(C)(C)c1nc(-c2cccc(NS(=O)(=O)c3c(F)cccc3F)c2F)c(-c2ccnc(N)n2)s1
remaining activity (enzyme activity; inhibitor; radiometric; 1 µM): 105%

O=C1NC(=O)c2cc(Nc3ccc(F)cc3)c(Nc3ccc(F)cc3)cc21
remaining signal (cell-free assay; 0.5 µM): 86.6%

O=C(O)[C@@H]1[C@@H](Cn2nnc3ccccc3c2=O)CC[C@H]1C(=O)c1ccc(OCCC2CCOCC2)cc1
remaining binding (cell-free assay; competition with immobilised ligand; 1 µM): 100%

Nc1ncnc2occ(-c3ccc(NC(=O)Nc4cc(C(F)(F)F)ccc4F)cc3)c12
remaining signal (cell-free assay; 20 µM): 2.9%

Cc1ccc(NC(=O)c2ccc(C)c(C(F)(F)F)c2)cc1C#Cc1nn(C2CCC(O)CC2)c2ncnc(N)c12 (stereo not drawn)
remaining signal (cell-free assay; 10 µM): 0%

C[C@@H](c1cccc(C#N)c1)n1cc(Cl)cc(C(N)=O)c1=N
remaining binding (cell-free assay; competition with immobilised ligand; 1 µM): 93%

CC/C(=N\NC(=O)NCc1cccc(O)c1)c1ccc(O)c(C)c1O
inhibition (enzyme activity; inhibitor; 0.1 µM): 4.5%

C=CC(=O)Nc1cc(Nc2nccc(Nc3cc(Cl)c(F)cc3C(C)(C)O)n2)c(OC)cc1N1CC[C@@H](N(C)C)C1
inhibition (enzyme activity; inhibitor; 1 µM): 51%

CN(C)C(=O)Cn1cc(-c2nc(C3(c4ccc(-c5cnc(N)nc5)cc4)CC3)no2)cn1
remaining binding (cell-free assay; competition with immobilised ligand; 1 µM): 87%

CCCCNc1ncc2c(-c3ccc(F)cc3)nn(C[C@H]3CC[C@H](N)CC3)c2n1
inhibition (target engagement in cells; inhibitor; chemoproteomics; 20 mM): 92.8%

CC(=O)c1c(NS(C)(=O)=O)c2cc(-c3ccc(Cl)cc3)c(-c3ccc(Cl)cc3Cl)nc2n(C)c1=O
remaining binding (cell-free assay; competition with immobilised ligand; 1 µM): 96%

O=C(Nc1cnn(-c2csc(C(=O)NC3COC3)c2)c1)Nc1ccccc1Cl
remaining activity (enzyme activity; inhibitor; 5 µM): 96.5%

CO[C@@H](C)c1c(Nc2ccc([C@H](N(C)C(=O)C3CCS(=O)(=O)CC3)C(F)(F)F)cc2)cnc2cc(Cl)nn12
remaining binding (cell-free assay; competition with immobilised ligand; 1 µM): 99%

COc1cc(/C=C/C(=O)CC(=O)/C=C/c2ccc(O)c(OC)c2)ccc1O
activity vs control (enzyme activity; inhibitor; 1 µM): 62%

Cc1noc([C@H]2C[C@@H](c3ccc(C(F)(F)F)cc3)CN(C(=O)N3CCS(=O)(=O)C3)C2)n1
remaining binding (cell-free assay; competition with immobilised ligand; 1 µM): 100%

Cc1sc(C(=O)NC2COC2)cc1-n1cc(NC(=O)Nc2c(F)cccc2Cl)cn1
remaining activity (enzyme activity; inhibitor; 10 µM): 81.4%
